# An excerpt weighted towards active compounds, which were near 2.7% of everything screened.
# Tb hexokinase: T. brucei hexokinase 1 inhibition. recombinant TbHK1, G6PDH-coupled NADH A340. inhibition, % at 10 µM. 220,000 compounds, 0.11% hits;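 active = inhibition of 50% or more in the single-dose primary screen; inactive = inhibition below 50%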
# Mdm2 ligase inh: inhibitors of human Mdm2 E3 ubiquitin ligase; 210,000 compounds, 0.11% hits; signal enhancement, % at 5 µM; Q00987; AID 1230; cell-based MDM2 ubiquitination luciferase reporter, 2 h; 0 = plate control, 100 = twice control, blank-subtracted;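 active = signal enhancement of 30% or more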;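 also: luminescence tracks abundance of the self-degrading MDM2-luciferase fusion protein; higher signal means inhibition of MDM2 E3 ligase activity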
#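 Test system: mammalian cells stably expressing self-ubiquitinating, self-degrading MDM2 E3–luciferase fusion; Amount: 2000 cells in each well; Medium: DMEM; Schedule: 4 h settle plus 2 h compound, 37 °C; Technique: SteadyLite luciferase luminescence after 15 min room-temperature reagent incubation; Benchmarks: plate control and blank wells.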
# Wee1 stabilizer: inhibitors of human Wee1 degradation; P30291; reporter increase, % at 5 µM; 220,000 compounds, 1.2% hits; AID 1321; HeLa Luc-Wee1K328M stability, luciferase luminescence; 100% = proteasome inhibitor MG132 effect;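 active = activation above the mean of all tested compounds plus 3 SD, set per screening run, cut at about 8.8% in these data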;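 also: cells exposed to compound for 20 h before luminescence read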
# 14-3-3 Bad PPI: disrupts binding of bovine 14-3-3 zeta to phospho-Bad peptide | P63103 | TR-FRET 14-3-3zeta/Dy647-pBad peptide displacement, 1 h | inhibition, % at 21.7 µM | 220,000 compounds, 0.71% hits | AID 781;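 active = inhibition above about 70%, limit read from the data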
# Hck Nef HTS: inhibitors of human Hck kinase activated by Nef. P08631. Recombinant Hck-YEEI plus Nef, Z-Lyte FRET kinase assay. inhibition, % at 20 µM. 220,000 compounds, 0.68% hits. AID 463187;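 active = Hck-Nef kinase inhibition above about 50%, limit read from the data; inactive = inhibition below that limit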
# Target sequence (P08631 whole entry, looked up): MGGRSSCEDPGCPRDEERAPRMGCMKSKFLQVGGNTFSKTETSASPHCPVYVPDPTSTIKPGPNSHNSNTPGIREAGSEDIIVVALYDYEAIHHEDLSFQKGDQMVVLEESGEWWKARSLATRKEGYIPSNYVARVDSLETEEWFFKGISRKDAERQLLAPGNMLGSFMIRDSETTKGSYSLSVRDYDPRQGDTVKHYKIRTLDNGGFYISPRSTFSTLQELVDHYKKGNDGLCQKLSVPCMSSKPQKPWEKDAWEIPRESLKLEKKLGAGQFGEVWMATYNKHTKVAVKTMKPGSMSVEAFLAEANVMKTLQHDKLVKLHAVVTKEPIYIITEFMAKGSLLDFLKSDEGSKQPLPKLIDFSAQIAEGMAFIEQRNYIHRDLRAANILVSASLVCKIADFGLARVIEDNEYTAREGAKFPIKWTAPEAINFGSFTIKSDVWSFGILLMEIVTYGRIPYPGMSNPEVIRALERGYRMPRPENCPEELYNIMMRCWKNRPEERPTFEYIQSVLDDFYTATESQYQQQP
# A number is an active result; 0 = inactive; - = not tested or not shown; + = active, no number; [ ] = another dose, or the depositor's remark.
SMILES,Tb hexokinase,Mdm2 ligase inh,Wee1 stabilizer,14-3-3 Bad PPI,Hck Nef HTS
COc1ccccc1CNC(=O)CSc1ccsc1[N+](=O)[O-],0,0,9.2,0,0
CC1=NN(c2cccc(C(=O)O)c2)C(=O)/C1=C\C=C\c1ccco1,0,36,0,0,0
O=C(Nc1ccc(-c2nc3cc(NC(=O)c4cccs4)ccc3o2)cc1)c1cccs1,0,0,0,74[fluorescence artefact?],0
C/C(Cn1nnc([N+](=O)[O-])n1)=N\NC(=O)c1cccc(Cl)c1,0,0,0,0,0
CC(C)(C)NC(=O)CSC(=Nc1cccc(F)c1)NC#N,0,0,0,0,0
COc1ccc2cc(CCNC(=O)CC(C)(C)C)c(=O)[nH]c2c1,0,0,0,0,0
COc1ccc2cc(C)c3nnc(SCC(=O)Nc4nc(-c5ccc(F)cc5)cs4)n3c2c1,0,0,0,86.3,0
COc1ccc(Nc2ncnc3c2oc2ccccc23)cc1,0,0,10.3,0,0
CSCC[C@@H](C(=O)O)N1Cc2ccccc2C1=O,0,0,-,81.5,0
COc1cc(NC(=O)c2cnc(N)s2)cc(C(=O)Nc2cccc(C(F)(F)F)c2)c1,0,32,-,0,0
Cc1ccc(CNS(=O)(=O)c2ccc3c(c2)n(C)c(=O)c(=O)n3C)cc1,0,0,10,0,0
Cc1ccc(Nc2nc(-c3ccccc3)c(CC(=O)O)s2)cc1,0,0,0,0,0
Cc1ccc2nc(C)cc(Nc3ccc([N+](=O)[O-])cc3)c2c1,0,0,0,77,0
CCCCN(C)C(=O)c1oc2ccc(S(=O)(=O)N3CCCCCC3)cc2c1C,0,0,0,0,0
COc1cccc(NC(=O)c2cc3c(=O)n4ccccc4nc3n(CC(C)C)c2=N)c1,0,0,0,0,0
Cc1cc(C)nc(N2CCCC(C(=O)Nc3nnc(C)s3)C2)n1 (stereo not given),0,0,0,0,0
CC12CCC(c3c(C(=O)O)nn(-c4ccccc4)c31)C2(C)C (stereo not given),0,0,0,0,0
Cc1cc(C)n(CCCNC(=O)c2ccc(S(=O)(=O)NCc3ccco3)cc2)n1,0,0,0,0,0
COC(=O)c1ccccc1NC(=O)NC1CCCC1,0,0,9.5,0,0
O=C(O)CCc1ccc(-c2ccc(Br)cc2)n1CC(=O)O,0,34.4,0,0,0
COc1cc(OC)c2c(c1O)OC(c1ccccc1)CC2=O (stereo not given),0,0,0,0,0
C#CCOCCOCCOCCNc1nc(N2CCN(C(=O)[C@H]([C@@H](C)CC)n3cc(CCCN=C(N)N)nn3)CC2)nc(N2CCN(C(=O)[C@H](CCCCN)n3cc(CCCC)nn3)CC2)n1,0,-,0,0,0
O=C(N=Nc1c(O)[nH]c2ccccc12)c1cccs1,0,0,0,0,0
COc1cccc(CNC(=O)C23CN(Cc4ccccc4)CC2C(c2ccc([N+](=O)[O-])cc2)=NO3)c1 (stereo not given),0,0,0,71,0
O=C(CCN1CCCCC1)N/N=C/c1c[nH]c2ccccc12,0,0,0,0,0
SMILES,Tb hexokinase,Mdm2 ligase inh,Wee1 stabilizer,14-3-3 Bad PPI,Hck Nef HTS
CS(=O)(=O)N(CC(=O)NCc1ccco1)c1cccc([N+](=O)[O-])c1,0,0,0,0,0
CCn1ccc(C(=O)NC2=C(C#N)CCC2)n1,0,0,9.7,0,0
O=C(C(c1ccccc1)c1ccccc1)N1CCN(c2ccccn2)CC1,0,0,0,0,0
Cc1ccc(NC(=O)COC(=O)Cc2csc(-c3cccc(F)c3)n2)cc1C,0,0,0,0,0
COc1ccc(-c2csc(Nc3ccccc3)[n+]2CC(O)c2ccc([N+](=O)[O-])cc2)cc1 (stereo not given),0,0,9.3,0,0
CCNc1cc2oc(=O)c(CN3CCOCC3)c(C)c2cc1C,0,0,0,0,82
COC(=O)c1ccccc1NC(=O)C1CCCC1,0,0,0,0,0
C=CCOC(=O)C1=C(C)NC(SCC(=O)Nc2ccccc2)=C(C#N)C1c1ccco1 (stereo not given),0,0,0,0,0
O=C(NNC(=S)Nc1cccc(C(F)(F)F)c1)c1cccc(Cl)c1,0,0,0,0,0
COc1ccc(-c2ccc3c(N)c(C(=O)c4ccc(OC)c(OC)c4)sc3n2)cc1,0,0,0,86[fluorescence artefact?],0
O=c1c(-c2nc3ccccc3s2)cccn1Cc1ccccc1,0,0,9.0,0,0
O=C(Cc1ccccc1Cl)Nc1nc2ccccc2[nH]1,0,0,0,0,0
COc1ccc(Nc2nc(C(=O)N3CCc4ccccc4C3)cs2)cc1,0,33.1,0,0,0
CCC(CC)N1CCN(CC2CC=CCC2)CC1 (stereo not given),0,0,0,0,0
O=c1c2sc(-c3ccccc3)cc2nc2n1CCCCC2,0,0,9.9,0,0
CC(C)CNC(=O)C1CC(=O)OC12CCCCC2 (stereo not given),0,0,0,0,0
Cc1ccc(CNC(=O)CS(=O)CC(=O)O)cc1 (stereo not given),0,0,0,0,0
O=C(NC(=S)Nc1ccc2oc(-c3cccnc3)nc2c1)c1cccc(Cl)c1,0,0,0,81,0
COc1ccc2c(c1)c(C(=O)N/N=C/c1cn(C)c3ccccc13)c(C)n2C,0,0,9.4,0,0
Fc1ccc(Cn2nnnc2CN2CCN(C3CCCC3)CC2)cc1,0,0,0,78,0
S=C(N/N=C/c1cccc2ccccc12)Nc1cccc(Cl)c1,0,0,0,0,0
O=C(Cn1ncc(Cl)c(Cl)c1=O)NC1CCS(=O)(=O)C1 (stereo not given),0,-,9.5,0,0
CCOc1ccc(CNC(=S)N/N=C/c2cccnc2)cc1,0,0,0,0,0
Cc1ccc2nc3nc(NCC4CCCO4)c(C(=O)NC4CCCC4)cc3c(=O)n2c1 (stereo not given),0,0,0,0,164
Cc1ccc(/C=C/c2nc3ccccc3s2)s1,0,0,0,78,0
SMILES,Tb hexokinase,Mdm2 ligase inh,Wee1 stabilizer,14-3-3 Bad PPI,Hck Nef HTS
CC(C)OCCCNC(=O)C(C)Oc1ccccc1 (stereo not given),0,0,0,0,0
COc1ccc(C(=O)N[C@H](C(=O)Nc2nc3ccccc3[nH]2)C(C)C)cc1,0,0,9.0,0,0
Cc1ccc(CSc2nc3ccccc3cc2C=O)cc1,0,0,10.3,0,0
Cc1cc(C)c2cc3c(N)c(C(=O)N4CCc5ccccc5C4)sc3nc2c1,0,0,0,0,0
COc1ccccc1OCCSc1nc(C)c(Cc2ccccc2)c(=O)[nH]1,0,-,0,0,0
c1ccc(CSC2=NNC(c3ccccn3)S2)cc1 (stereo not given),0,37,0,0,0
CC12CNCC(C)(CN(C(c3ccccc3)c3ccccc3)C1)C2,0,-,0,0,0
O=C(Nc1nc2ccccc2[nH]1)C1CC1,0,0,0,0,0
CCOc1ccc(-n2nc3c(-n4ncc(C#N)c4N)nnc(C)c3c2C)cc1,0,-,0,-,0
CC(C)CN(Cc1cc(=O)oc2cc(-c3ccccc3)c(O)cc12)CC(C)C,0,0,9.3,0,0

# Assay outcomes as filed in PubChem BioAssay.
